Reference: ChEMBL document CHEMBL5143722, “Antimicrobial Peptides against Multidrug-Resistant Pseudomonas aeruginosa Biofilm from Cystic Fibrosis Patients” (J Med Chem, 2022)
The source made the active and inactive calls. The rule behind the calls is not given here.

Legend:
Pseudomonas aeruginosa [1] = assay: Antibiofilm activity against Pseudomonas aeruginosa clinical isolate 24 assessed as inhibition of biofilm formation at sub-inhibitory concentration incubated for 24 hrs by crystal violet staining based microtiter plate method; format: functional, organism-based
Outline: (§1)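 Washed overnight cultures in BM2 medium at 1 × 10^6 CFU/mL with 2-fold serial peptide dilutions in a U-bottom 96-well plate. Incubated 24 h at 37 °C without agitation. Unattached cells washed off, then 0.1% crystal violet stain read at 590 nm. No-bacteria blanks. Biomass expressed as % of untreated biofilm. At least three biological repeats.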

Pseudomonas aeruginosa [2] = assay: Antibiofilm activity against Pseudomonas aeruginosa clinical isolate 25 assessed as inhibition of biofilm formation at sub-inhibitory concentration incubated for 24 hrs by crystal violet staining based microtiter plate method; format: functional, organism-based; outline: as §1
Pseudomonas aeruginosa [3] = assay: Antibiofilm activity against Pseudomonas aeruginosa clinical isolate 46 assessed as inhibition of biofilm formation at sub-inhibitory concentration incubated for 24 hrs by crystal violet staining based microtiter plate method; format: functional, organism-based; outline: as §1
Pseudomonas aeruginosa [4] = assay: Antibiofilm activity against Pseudomonas aeruginosa clinical isolate 53 assessed as inhibition of biofilm formation at sub-inhibitory concentration incubated for 24 hrs by crystal violet staining based microtiter plate method; format: functional, organism-based; outline: as §1
Pseudomonas aeruginosa [5] = assay: Antibiofilm activity against Pseudomonas aeruginosa clinical isolate 71 assessed as inhibition of biofilm formation at sub-inhibitory concentration incubated for 24 hrs by crystal violet staining based microtiter plate method; format: functional, organism-based; outline: as §1
Pseudomonas aeruginosa [6] = assay: Antibiofilm activity against Pseudomonas aeruginosa clinical isolate 72 assessed as inhibition of biofilm formation at sub-inhibitory concentration incubated for 24 hrs by crystal violet staining based microtiter plate method; format: functional, organism-based; outline: as §1
Pseudomonas aeruginosa [7] = assay: Antibiofilm activity against Pseudomonas aeruginosa clinical isolate 99 assessed as inhibition of biofilm formation at sub-inhibitory concentration incubated for 24 hrs by crystal violet staining based microtiter plate method; format: functional, organism-based; outline: as §1
Pseudomonas aeruginosa [8] = assay: Antibiofilm activity against Pseudomonas aeruginosa clinical isolate 629 assessed as inhibition of biofilm formation at sub-inhibitory concentration incubated for 24 hrs by crystal violet staining based microtiter plate method; format: functional, organism-based; outline: as §1
Pseudomonas aeruginosa [9] = assay: Induction of biofilm degradation of Pseudomonas aeruginosa clinical isolate 24 incubated for 1 hr by crystal violet staining analysis relative to control; format: functional; settings: dose 50.0 µM
Outline: (§2)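 Bacteria at 1 × 10^6 CFU/mL in BM2 grown static at 37 °C for 24 h to form biofilm. Wells rinsed of unattached cells, then exposed for 1 h to serial peptide dilutions (1.56–50 μM). Washed, stained with 0.1% crystal violet, A590 read. Biomass given as % of untreated biofilm; no-bacteria wells as blanks. At least three biological repeats.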

Pseudomonas aeruginosa [10] = assay: Induction of biofilm degradation of Pseudomonas aeruginosa clinical isolate 25 at 50 uM incubated for 1 hr by crystal violet staining analysis relative to control; format: functional; outline: as §2
Pseudomonas aeruginosa [11] = assay: Induction of biofilm degradation of Pseudomonas aeruginosa clinical isolate 29 at 50 uM incubated for 1 hr by crystal violet staining analysis relative to control; format: functional; outline: as §2
Pseudomonas aeruginosa [12] = assay: Induction of biofilm degradation of Pseudomonas aeruginosa clinical isolate 40 at 50 uM incubated for 1 hr by crystal violet staining analysis relative to control; format: functional; outline: as §2
Pseudomonas aeruginosa [13] = assay: Induction of biofilm degradation of Pseudomonas aeruginosa clinical isolate 46 at 50 uM incubated for 1 hr by crystal violet staining analysis relative to control; format: functional; outline: as §2
Pseudomonas aeruginosa [14] = assay: Induction of biofilm degradation of Pseudomonas aeruginosa clinical isolate 52 at 50 uM incubated for 1 hr by crystal violet staining analysis relative to control; format: functional; outline: as §2
Pseudomonas aeruginosa [15] = assay: Induction of biofilm degradation of Pseudomonas aeruginosa clinical isolate 53 at 50 uM incubated for 1 hr by crystal violet staining analysis relative to control; format: functional; outline: as §2
Pseudomonas aeruginosa [16] = assay: Induction of biofilm degradation of Pseudomonas aeruginosa clinical isolate 71 at 50 uM incubated for 1 hr by crystal violet staining analysis relative to control; format: functional; outline: as §2
Pseudomonas aeruginosa [17] = assay: Induction of biofilm degradation of Pseudomonas aeruginosa clinical isolate 72 at 50 uM incubated for 1 hr by crystal violet staining analysis relative to control; format: functional; outline: as §2
Pseudomonas aeruginosa [18] = assay: Induction of biofilm degradation of Pseudomonas aeruginosa clinical isolate 82 at 50 uM incubated for 1 hr by crystal violet staining analysis relative to control; format: functional; outline: as §2
Pseudomonas aeruginosa [19] = assay: Induction of biofilm degradation of Pseudomonas aeruginosa clinical isolate 99 at 50 uM incubated for 1 hr by crystal violet staining analysis relative to control; format: functional; outline: as §2
Pseudomonas aeruginosa [20] = assay: Induction of biofilm degradation of Pseudomonas aeruginosa clinical isolate 172 at 50 uM incubated for 1 hr by crystal violet staining analysis relative to control; format: functional; outline: as §2
Pseudomonas aeruginosa [21] = assay: Induction of biofilm degradation of Pseudomonas aeruginosa clinical isolate 238 at 50 uM incubated for 1 hr by crystal violet staining analysis relative to control; format: functional; outline: as §2
Pseudomonas aeruginosa [22] = assay: Induction of biofilm degradation of Pseudomonas aeruginosa clinical isolate 251 at 50 uM incubated for 1 hr by crystal violet staining analysis; format: functional; outline: as §2
Pseudomonas aeruginosa [23] = assay: Induction of biofilm degradation of Pseudomonas aeruginosa clinical isolate 629 at 50 uM incubated for 1 hr by crystal violet staining analysis relative to control; format: functional; outline: as §2
Pseudomonas aeruginosa [24] = assay: Induction of biofilm degradation of Pseudomonas aeruginosa clinical isolate 995 at 50 uM incubated for 1 hr by crystal violet staining analysis relative to control; format: functional; outline: as §2
Pseudomonas aeruginosa [25] = assay: Induction of biofilm degradation of Pseudomonas aeruginosa PAO1 at 50 uM incubated for 1 hr by crystal violet staining analysis relative to control; format: functional; outline: as §2
Pseudomonas aeruginosa [26] = assay: Induction of biofilm degradation of Pseudomonas aeruginosa clinical isolate 59 at 50 uM incubated for 1 hr by crystal violet staining analysis relative to control; format: functional
Outline: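 Inoculum of 1 × 10^6 CFU/mL was grown 24 h at 37 °C without agitation to form biofilm. Wells were rinsed of unattached bacteria and exposed for 1 h to serial peptide dilutions (1.56–50 μM). They were then washed, stained with 0.1% crystal violet, and read at 590 nm with no-bacteria blanks. Biomass is given as % of untreated biofilm.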

Pseudomonas aeruginosa [27] = assay: Induction of biofilm degradation of Pseudomonas aeruginosa clinical isolate 24 at sub MIC concentration incubated for 1 hr by crystal violet staining analysis; format: functional; outline: as §2
Pseudomonas aeruginosa [28] = assay: Induction of biofilm degradation of Pseudomonas aeruginosa clinical isolate 40 at sub MIC concentration incubated for 1 hr by crystal violet staining analysis; format: functional; outline: as §2
Pseudomonas aeruginosa [29] = assay: Induction of biofilm degradation of Pseudomonas aeruginosa clinical isolate 53 at sub MIC concentration incubated for 1 hr by crystal violet staining analysis; format: functional; outline: as §2
Pseudomonas aeruginosa [30] = assay: Induction of biofilm degradation of Pseudomonas aeruginosa clinical isolate 59 at <12.5 uM incubated for 1 hr by crystal violet staining analysis; format: functional; outline: as §2
Pseudomonas aeruginosa [31] = assay: Antibiofilm activity against Pseudomonas aeruginosa clinical isolate 24 in basal medium 2 at 12.5 to 100 uM incubated for 24 hrs by resazurin staining based microtiter plate method; format: functional, organism-based; settings: dose 12.5-100 µM
Pseudomonas aeruginosa [32] = assay: Antibiofilm activity against Pseudomonas aeruginosa clinical isolate 46 in basal medium 2 at 12.5 to 100 uM incubated for 24 hrs by resazurin staining based microtiter plate method; format: functional, organism-based; settings: dose 12.5-100 µM
Pseudomonas aeruginosa [33] = assay: Antibiofilm activity against Pseudomonas aeruginosa clinical isolate 82 in basal medium 2 at 12.5 to 100 uM incubated for 24 hrs by resazurin staining based microtiter plate method; format: functional, organism-based; settings: dose 12.5-100 µM
Pseudomonas aeruginosa [34] = assay: Antibiofilm activity against Pseudomonas aeruginosa PAO1 in basal medium 2 at 12.5 to 100 uM incubated for 24 hrs by resazurin staining based microtiter plate method; format: functional, organism-based; settings: dose 12.5-100 µM
Pseudomonas aeruginosa [35] = assay: Inhibition of biofilm formation of Pseudomonas aeruginosa clinical isolate 24 derived from cystic fibrosis patient sputum at 0.78 to 25 uM by crystal violet based staining analysis; format: functional, organism-based; settings: dose 0.78-25 µM
Outline: (§3)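 CF patient sputum diluted 10-fold with BM2, bacteria added with serial peptide dilutions starting from the highest MIC per isolate. Inoculum suspension 1 × 10^6 CFU/mL. Incubated 24 h at 37 °C without agitation. Unattached cells washed away, then 0.1% crystal violet staining and A590. Biomass given as % of untreated, with no-bacteria blanks.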

Pseudomonas aeruginosa [36] = assay: Inhibition of biofilm formation of Pseudomonas aeruginosa clinical isolate 24 derived from cystic fibrosis patient sputum at 0.09 to 3.12 uM by crystal violet based staining analysis; format: functional, organism-based; settings: dose 0.09-3.12 µM; outline: as §3
Pseudomonas aeruginosa [37] = assay: Inhibition of biofilm formation of Pseudomonas aeruginosa clinical isolate 82 derived from cystic fibrosis patient sputum at 0.09 to 3.12 uM by crystal violet based staining analysis; format: functional, organism-based; settings: dose 0.09-3.12 µM; outline: as §3
Pseudomonas aeruginosa [38] = assay: Inhibition of biofilm formation of Pseudomonas aeruginosa PAO1 in patient derived CF-sputum at 0.09 to 3.12 uM by crystal violet based staining analysis; format: functional, organism-based; settings: dose 0.09-3.12 µM; outline: as §3
[39] = test system: Pseudomonas aeruginosa PAO1; assay: Induction of biofilm degradation of Pseudomonas aeruginosa PAO1 in cystic fibrosis patient sputum at 10 uM incubated for 48 hr by resazurin staining based confocal microscopy analysis

In the case of `CC(C)C[C@H](NC(=O)[C@H](CC(C)C)NC(=O)[C@H](CC(C)C)NC(=O)[C@H](CC(C)C)NC(=O)[C@H](CCCCN)NC(=O)[C@H](CCCCN)NC(=O)[C@H](CCCCN)NC(=O)[C@H](CCCCN)NC(=O)[C@H](CCCCN)NC(=O)[C@H](CCCCN)NC(=O)[C@H](CC(C)C)NC(=O)[C@H](CC(C)C)NC(=O)[C@H](CC(C)C)NC(=O)[C@H](CC(C)C)NC(=O)[C@@H](N)CC(C)C)C(N)=O`, the inhibition (Pseudomonas aeruginosa [1]) is reported as “Active”, the inhibition (Pseudomonas aeruginosa [2]) is reported as “Active” and the inhibition (Pseudomonas aeruginosa [3]) is reported as “Active”. For the same compound, the inhibition (Pseudomonas aeruginosa [4]) was “Active”, the inhibition (Pseudomonas aeruginosa [5]) was “Active” and the inhibition (Pseudomonas aeruginosa [6]) was “Active”. For the same compound, the inhibition (Pseudomonas aeruginosa [7]) was “Active”, the inhibition (Pseudomonas aeruginosa [8]) was “Active” and the Activity (Pseudomonas aeruginosa [9]) was 60%. The Activity (Pseudomonas aeruginosa [10]) was 60%, the Activity (Pseudomonas aeruginosa [11]) was 60% and the Activity (Pseudomonas aeruginosa [12]) was 60%. The Activity (Pseudomonas aeruginosa [13]) was 60%, the Activity (Pseudomonas aeruginosa [14]) was 60% and the Activity (Pseudomonas aeruginosa [15]) was 60%. It also gave an Activity (Pseudomonas aeruginosa [16]) of 60%, an Activity (Pseudomonas aeruginosa [17]) of 60% and an Activity (Pseudomonas aeruginosa [18]) of 60%. It also gave an Activity (Pseudomonas aeruginosa [19]) of 60%, an Activity (Pseudomonas aeruginosa [20]) of 60% and an Activity (Pseudomonas aeruginosa [21]) of 60%. The Activity (Pseudomonas aeruginosa [22]) was 60%, the Activity (Pseudomonas aeruginosa [23]) was 60% and the Activity (Pseudomonas aeruginosa [24]) was 60%. For the same compound, the Activity (Pseudomonas aeruginosa [25]) was 60%, the Activity (Pseudomonas aeruginosa [26]) was 40% and the Activity (Pseudomonas aeruginosa [27]) was “Active”. For the same compound, the Activity (Pseudomonas aeruginosa [28]) was “Active”, the Activity (Pseudomonas aeruginosa [29]) was “Active” and the Activity (Pseudomonas aeruginosa [30]) was “Active”. The Activity (Pseudomonas aeruginosa [31]) was “Active”, the Activity (Pseudomonas aeruginosa [32]) was “Active” and the Activity (Pseudomonas aeruginosa [33]) was “Active”. For the same compound, the Activity (Pseudomonas aeruginosa [34]) was “Active”, the inhibition (Pseudomonas aeruginosa [35]) was “Active” and the inhibition (Pseudomonas aeruginosa [36]) was “Active”. For the same compound, the inhibition (Pseudomonas aeruginosa [37]) was “Active”, the inhibition (Pseudomonas aeruginosa [38]) was “Active” and the Activity [39] was “Active”.
